Published values collected from several papers.
Protocols differ between the studies behind these lines.
Target: Protein kinase C epsilon type (PRKCE, Homo sapiens, UniProt Q02156)
Residues used in one study (Q02156 1-737): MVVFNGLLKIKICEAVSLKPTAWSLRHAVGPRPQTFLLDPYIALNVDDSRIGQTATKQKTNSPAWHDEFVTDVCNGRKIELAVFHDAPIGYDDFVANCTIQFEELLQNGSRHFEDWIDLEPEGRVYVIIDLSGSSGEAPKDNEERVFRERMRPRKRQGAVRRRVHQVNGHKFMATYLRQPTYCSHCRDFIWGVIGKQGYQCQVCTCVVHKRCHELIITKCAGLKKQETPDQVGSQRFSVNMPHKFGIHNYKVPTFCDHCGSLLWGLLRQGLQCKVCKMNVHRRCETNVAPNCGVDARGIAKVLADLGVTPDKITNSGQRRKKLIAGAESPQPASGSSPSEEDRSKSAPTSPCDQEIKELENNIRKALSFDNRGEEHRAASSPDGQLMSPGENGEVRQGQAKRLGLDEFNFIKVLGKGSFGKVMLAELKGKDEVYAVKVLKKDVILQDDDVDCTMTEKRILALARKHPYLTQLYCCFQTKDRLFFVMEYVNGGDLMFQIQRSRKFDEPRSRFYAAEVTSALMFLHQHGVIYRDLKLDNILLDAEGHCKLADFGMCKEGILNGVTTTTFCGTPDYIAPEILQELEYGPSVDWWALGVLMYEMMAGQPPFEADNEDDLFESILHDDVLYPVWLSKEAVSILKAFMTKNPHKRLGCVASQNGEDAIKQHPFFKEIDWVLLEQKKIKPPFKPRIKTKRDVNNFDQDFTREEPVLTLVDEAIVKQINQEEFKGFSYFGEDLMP

The remaining binding of `COc1ccc2c(O[C@@H]3C[C@H]4C(=O)N[C@]5(C(=O)O)CC5/C=C\CCCCC[C@H](NC(=O)OC5CCCC5)C(=O)N4C3)cc(-c3csc(NC(=O)C(C)C)n3)nc2c1C` (some centres unmarked) is reported as 58% (cell-free assay; competition with immobilised ligand; 1 µM).
With `CN(C)c1nccc(-c2cnc3ncccn23)n1` the remaining binding was 100% (binding; 1 µM).
The remaining binding of `CN(C)C(=O)Cn1cc(-c2nc(C3(c4ccc(-c5cnc(N)nc5)cc4)CC3)no2)cn1` is reported as 90% (cell-free assay; competition with immobilised ligand; 1 µM).
For `N[C@@H]1CCN(c2nccc(-c3cnn4ncccc34)n2)C1`, the remaining binding was 97% (binding; 1 µM).
`CN(c1ccnc(CNc2nc(Nc3ccc4c(c3)CC(=O)N4)ncc2C(F)(F)F)n1)S(C)(=O)=O` gave a remaining binding of 50% (cell-free assay; competition with immobilised ligand; 1 µM).
`COc1cnc(Nc2cccc(S(N)(=O)=O)c2)nc1N1CCN(c2ccccc2)C(=O)C1` gave a remaining binding of 100% (binding; competition with immobilised ligand; 1 µM).
`Cc1cnn2ncc(-c3ccnc(N(C)C)n3)c2c1` gave a remaining binding of 100% (binding; 1 µM).
`C[C@@H]1CN(c2ccc3ncc(-c4ccc5[nH]nc(C6CC6)c5c4)n3n2)C[C@H](C)O1` gave a remaining binding of 86% (binding; competition with immobilised ligand; 50 nM).
For `Cn1nc(C(=O)NCc2ccc(C(=O)O)cc2)cc1-c1ccc2[nH]ccc2c1`, the remaining binding was 64% (cell-free assay; competition with immobilised ligand; 0.1 µM).
With `CCN1CCN(Cc2ccc(C(=O)Nc3ccc(C)c(Oc4ccc5c(c4)CC(=O)N5)c3)cc2C(F)(F)F)CC1` the remaining binding was 100% (binding; competition with immobilised ligand; 1 µM).
The remaining binding of `O=C(NCCCN1CCOCC1)c1ccc(Nc2nccc(-c3cc4ccccc4s3)n2)cc1` is reported as 71% (binding; competition with immobilised ligand; 1 µM).
The remaining binding of `O=C(NCC1CCOCC1)c1n[nH]cc1NC(=O)c1c(F)cccc1F` is reported as 87% (binding; competition with immobilised ligand; 1 µM).
The remaining binding of `COc1cc(-c2cn(C3CCc4c(F)cccc4N(CC(F)(F)F)C3=O)nn2)ccc1-n1cnc(C)c1` (centres unmarked) is reported as 100% (cell-free assay; competition with immobilised ligand; 1 µM).
With `c1cnn2ncc(-c3ccnc(N4CCC45COC5)n3)c2c1` the remaining binding was 100% (binding; 1 µM).
`O=C(c1ccc(Nc2nccc(-c3cc4ccccc4s3)n2)cc1)N1CCC(N2CCCC2)CC1` has a remaining binding of 68% (binding; competition with immobilised ligand; 1 µM).
With `CC1CCCN1c1nccc(-c2cnn3ncccc23)n1` (centres unmarked) the remaining binding was 100% (binding; 1 µM).
For `FC(F)(F)Oc1cccc(-c2cnc3ccc(-c4ccncc4)nn23)c1`, the remaining binding was 62% (cell-free assay; competition with immobilised ligand; 5 µM).
